# Measured values published in ChEMBL document CHEMBL1122341, “Prostaglandin isosteres. 2. Chain-modified thiazolidinone prostaglandin analogues as renal vasodilators” (1983).
# Columns and labels:
# Canis familiaris [1] = assay: Effect on heart rate in conscious dogs dosed at 5 mg/kg, observed at 4-5 h; type: functional, Canis lupus familiaris
# In short: (§1)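 Conscious dogs; aortic catheter for blood pressure and heart rate, with renal and lower aortic blood flow monitored. After a 30-min control period the compound was given orally and the variables were followed for a further 5 h, recorded every 2 min. Readings were averaged over the control period and each hourly postdose period; means ± SE.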
# Canis familiaris [2] = assay: Percent change in renal plasma flow in conscious dogs dosed at 0.05 mg/kg; type: functional, Canis lupus familiaris
# In short: (§2)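 Trained conscious female mongrel dogs, postabsorptive, given 500 mL tap water orally 1-1.5 h beforehand. Effective renal plasma flow was taken as renal p-aminohippurate clearance: priming 8 mg/kg iv, then 0.3 (mg/kg)/min in isotonic NaCl. Two 30-min control clearance periods, a single iv dose (Na salt, aqueous), then four 30-min periods. Plasma sampled at midpoints; means ± SEM.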
# Canis familiaris [3] = assay: Effect on renal plasma flow in conscious dogs dosed at 0.2 mg/kg (pretreatment); type: functional, Canis lupus familiaris; in short: as §2
# Canis familiaris [4] = assay: Effect on renal blood flow in conscious dogs dosed at 5 mg/kg, observed at 3-4 h; type: functional, Canis lupus familiaris; in short: as §1
# Canis familiaris [5] = assay: Effect on lower arterial blood pressure in conscious dogs dosed at 5 mg/kg, observed at 3-4 h; type: functional, Canis lupus familiaris; in short: as §1
# Canis familiaris [6] = assay: Effect on lower arterial blood pressure in conscious dogs dosed at 5 mg/kg, observed at 4-5 h; type: functional, Canis lupus familiaris; in short: as §1
# Canis familiaris [7] = assay: Effect on lower aortic blood flow in conscious dogs dosed at 5 mg/kg, observed at 3-4 h; type: functional, Canis lupus familiaris, Aorta; in short: as §1
# Canis familiaris [8] = assay: Effect on renal blood flow in conscious dogs dosed at 5 mg/kg, observed at 1-2 h; type: functional, Canis lupus familiaris, Kidney; in short: as §1
# Canis familiaris [9] = assay: Effect on renal blood flow in conscious dogs dosed at 5 mg/kg, observed at 4-5 h; type: functional, Canis lupus familiaris; in short: as §1
# Canis familiaris [10] = assay: Effect on renal plasma flow in conscious dogs dosed at 0.05 mg/kg (pretreatment); type: functional, Canis lupus familiaris; in short: as §2
# Canis familiaris [11] = assay: Effect on renal plasma flow in conscious dogs dosed at 0.1 mg/kg (pretreatment); type: functional, Canis lupus familiaris; in short: as §2
# Canis familiaris [12] = assay: Effect on lower aortic blood flow in conscious dogs dosed at 5 mg/kg, observed at 2-3 h; type: functional, Canis lupus familiaris, Aorta; in short: as §1
# Canis familiaris [13] = assay: Effect on lower arterial blood pressure in conscious dogs dosed at 5 mg/kg, observed at 2-3 h; type: functional, Canis lupus familiaris; in short: as §1
# Canis familiaris [14] = assay: Effect on renal blood flow in conscious dogs dosed at 5 mg/kg, observed at 2-3 h; type: functional, Canis lupus familiaris, Kidney; in short: as §1
# Canis familiaris [15] = assay: Effect on lower arterial blood pressure in conscious dogs dosed at 5 mg/kg, observed at 0-1 h; type: functional, Canis lupus familiaris; in short: as §1
# Canis familiaris [16] = assay: Effect on renal plasma flow in conscious dogs dosed at 0.05 mg/kg (post-treatment); type: functional, Canis lupus familiaris; in short: as §2
# Canis familiaris [17] = assay: Effect on heart rate in conscious dogs dosed at 5 mg/kg, observed at 2-3 h; type: functional, Canis lupus familiaris; in short: as §1
# Canis familiaris [18] = assay: Effect on lower aortic blood flow in conscious dogs dosed at 5 mg/kg, observed at 1-2 h; type: functional, Canis lupus familiaris, Aorta; in short: as §1
# Canis familiaris [19] = assay: Percent change in renal plasma flow in conscious dogs dosed at 0.1 mg/kg; type: functional, Canis lupus familiaris; in short: as §2
# Canis familiaris [20] = assay: Percent change in renal resistance in anesthetized dogs after infusion of compound at 10 nM/kg/min; type: functional, Canis lupus familiaris
# In short: (§3)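 Vinbarbital-anesthetized dogs with an electromagnetic flow probe on the left renal artery and an aortic catheter for pressure. Saline was infused intrarenally for 30 min as pretreatment. Percent change was calculated from the maximum decrease in renal resistance versus pretreatment.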
# Canis familiaris [21] = assay: Effect on renal plasma flow in conscious dogs dosed at 0.2 mg/kg (post-treatment); type: functional, Canis lupus familiaris; in short: as §2
# Canis familiaris [22] = assay: Percent change in renal plasma flow in conscious dogs dosed at 0.2 mg/kg; type: functional, Canis lupus familiaris; in short: as §2
# Canis familiaris [23] = assay: Effect on renal blood flow in conscious dogs dosed at 5 mg/kg, observed at 0-1 h; type: functional, Canis lupus familiaris; in short: as §1
# Canis familiaris [24] = assay: Percent change in renal resistance in anesthetized dogs after infusion of compound at 25 nM/kg/min; type: functional, Canis lupus familiaris
# Canis familiaris [25] = assay: Effect on heart rate in conscious dogs dosed at 5 mg/kg, observed at 3-4 h; type: functional, Canis lupus familiaris; in short: as §1
# Canis familiaris [26] = assay: Effect on heart rate in conscious dogs dosed at 5 mg/kg, observed at 1-2 h; type: functional, Canis lupus familiaris; in short: as §1
# Canis familiaris [27] = assay: Percent change in renal resistance in anesthetized dogs after infusion of compound at 50 nM/kg/min; type: functional, Canis lupus familiaris
# Canis familiaris [28] = assay: Effect on heart rate in conscious dogs dosed at 5 mg/kg, observed at 0-1 h; type: functional, Canis lupus familiaris; in short: as §1
# Canis familiaris [29] = assay: Effect on renal plasma flow in conscious dogs dosed at 0.1 mg/kg (post-treatment); type: functional, Canis lupus familiaris; in short: as §2
# Canis familiaris [30] = assay: Effect on lower aortic blood flow in conscious dogs dosed at 5 mg/kg, observed at 4-5 h; type: functional, Canis lupus familiaris, Aorta; in short: as §1
# Canis familiaris [31] = assay: Effect on lower aortic blood flow in conscious dogs dosed at 5 mg/kg, observed at 0-1 h; type: functional, Canis lupus familiaris, Aorta; in short: as §1
# Canis familiaris [32] = assay: Effect on lower arterial blood pressure in conscious dogs dosed at 5 mg/kg, observed at 1-2 h; type: functional, Canis lupus familiaris; in short: as §1
# Canis familiaris [33] = assay: Percent change in renal plasma flow in conscious dogs dosed at 10 mg/kg; type: functional, Canis lupus familiaris; in short: as §2
# Canis familiaris [34] = assay: Effect on renal plasma flow in conscious dogs dosed at 0.4 mg/kg (pretreatment); type: functional, Canis lupus familiaris; in short: as §2
# Canis familiaris [35] = assay: Effect on renal plasma flow in conscious dogs dosed at 10 mg/kg (post-treatment); type: functional, Canis lupus familiaris; in short: as §2
# Canis familiaris [36] = assay: Percent change in renal plasma flow in conscious dogs dosed at 0.4 mg/kg; type: functional, Canis lupus familiaris; in short: as §2
# Canis familiaris [37] = assay: Effect on renal plasma flow in conscious dogs dosed at 10 mg/kg (pretreatment); type: functional, Canis lupus familiaris; in short: as §2
# Canis familiaris [38] = assay: Effect on renal plasma flow in conscious dogs dosed at 0.4 mg/kg (post-treatment); type: functional, Canis lupus familiaris; in short: as §2
# Canis familiaris [39] = assay: Effect on renal plasma flow in conscious dogs dosed at 0.025 mg/kg (pretreatment); type: functional, Canis lupus familiaris; in short: as §2
# Canis familiaris [40] = assay: Effect on renal plasma flow in conscious dogs dosed at 0.025 mg/kg (post-treatment); type: functional, Canis lupus familiaris; in short: as §2
# Canis familiaris [41] = assay: Percent change in renal plasma flow in conscious dogs dosed at 0.025 mg/kg; type: functional, Canis lupus familiaris; in short: as §2
# Canis familiaris [42] = assay: Percent change in renal resistance in anesthetized dogs after infusion of compound at 60 nM/kg/min; type: functional, Canis lupus familiaris; settings: in the assay text read “60 ng/kg/min” for “60 nM/kg/min”; in short: as §3
# Canis familiaris [43] = assay: Percent change in renal resistance in anesthetized dogs after infusion of compound at 110 nM/kg/min; type: functional, Canis lupus familiaris; in short: as §3
# [44] = dose 1 mg/kg, in the assay text read “dosed at 1 mg/kg” for “dosed at 5 mg/kg”
Compound,Mean HR (Canis familiaris [1]),Activity (Canis familiaris [3]),Mean RBF (Canis familiaris [4]),Mean blood pressure (Canis familiaris [5]),Mean blood pressure (Canis familiaris [6]),Mean LAF (Canis familiaris [7]),Mean RBF (Canis familiaris [8]),Mean RBF (Canis familiaris [9]),Mean LAF (Canis familiaris [12]),Mean blood pressure (Canis familiaris [13]),Mean blood pressure (Canis familiaris [15]),Mean HR (Canis familiaris [17]),Mean LAF (Canis familiaris [18]),Mean RBF (Canis familiaris [23]),Mean HR (Canis familiaris [25]),Mean HR (Canis familiaris [26]),Mean HR (Canis familiaris [28]),Mean LAF (Canis familiaris [30]),Mean LAF (Canis familiaris [31]),Mean blood pressure (Canis familiaris [32]),further results
O=C(O)c1ccc(CCCC2SCC(=O)N2CCC2(O)CCCCC2)cc1 (stereo not drawn),136 beats min-1,136 mL/min,233 mL/min,101 mmHg,98 mmHg,492 mL/min,211 mL/min,242 mL/min,521 mL/min,97 mmHg,105 mmHg,144 beats min-1,597 mL/min,179 mL/min,131 beats min-1,169 beats min-1,122 beats min-1,477 mL/min,486 mL/min,89 mmHg,Change (Canis familiaris [2]): 62%; Activity (Canis familiaris [10]): 148 mL/min; Activity (Canis familiaris [11]): 142 mL/min; Mean RBF (Canis familiaris [14]; [44]): 226 mL/min; Activity (Canis familiaris [16]): 240 mL/min; Change (Canis familiaris [19]): 52%; Change (Canis familiaris [20]): -13%; Activity (Canis familiaris [21]): 322 mL/min; Change (Canis familiaris [22]): 137%; Change (Canis familiaris [24]): -24%; Change (Canis familiaris [27]): -28%; Activity (Canis familiaris [29]): 216 mL/min
O=C(O)c1ccc(CCC[C@@H]2SCC(=O)N2CCC2(O)CCCCC2)cc1,,138 mL/min,,,,,,,,,,,,,,,,,,,Change (Canis familiaris [33]): 9%; Activity (Canis familiaris [34]): 136 mL/min; Activity (Canis familiaris [35]): 151 mL/min; Change (Canis familiaris [36]): 8%; Activity (Canis familiaris [37]): 139 mL/min; Activity (Canis familiaris [21]): 146 mL/min; Change (Canis familiaris [22]): 6%; Activity (Canis familiaris [38]): 147 mL/min
CCCCCC(O)CCN1C(=O)CSC1CCCc1ccc(C(=O)O)cc1 (stereo not drawn),84 beats min-1,,183 mL/min,116 mmHg,116 mmHg,521 mL/min,241 mL/min,159 mL/min,625 mL/min,116 mmHg,118 mmHg,107 beats min-1,560 mL/min,201 mL/min,92 beats min-1,118 beats min-1,103 beats min-1,510 mL/min,546 mL/min,108 mmHg,Mean RBF (Canis familiaris [14]; dose 5 mg/kg): 209 mL/min
CCCCCC(O)CCN1C(=O)CSC1CCCCCCC(=O)O (stereo not drawn),76 beats min-1,,116 mL/min,133 mmHg,132 mmHg,427 mL/min,110 mL/min,111 mL/min,432 mL/min,140 mmHg,123 mmHg,85 beats min-1,424 mL/min,181 mL/min,82 beats min-1,79 beats min-1,126 beats min-1,386 mL/min,420 mL/min,146 mmHg,Mean RBF (Canis familiaris [14]; dose 5 mg/kg): 110 mL/min
O=C(O)c1ccc(CCC[C@H]2SCC(=O)N2CCC2(O)CCCCC2)cc1,,143 mL/min,,,,,,,,,,,,,,,,,,,Activity (Canis familiaris [39]): 155 mL/min; Change (Canis familiaris [2]): 62%; Activity (Canis familiaris [40]): 239 mL/min; Activity (Canis familiaris [10]): 178 mL/min; Activity (Canis familiaris [16]): 289 mL/min; Activity (Canis familiaris [21]): 292 mL/min; Change (Canis familiaris [22]): 104%; Change (Canis familiaris [41]): 54%
O=C(O)CCCCCCC1SCC(=O)N1CCC1(O)CCCCC1 (stereo not drawn),88 beats min-1,,176 mL/min,100 mmHg,104 mmHg,510 mL/min,150 mL/min,160 mL/min,530 mL/min,92 mmHg,59 mmHg,113 beats min-1,742 mL/min,97 mL/min,94 beats min-1,185 beats min-1,180 beats min-1,388 mL/min,772 mL/min,74 mmHg,Mean RBF (Canis familiaris [14]; [44]): 199 mL/min
CCCCC[C@H](O)/C=C/[C@H]1[C@H](O)CC(=O)[C@@H]1C/C=C\CCCC(=O)O [DINOPROSTONE],,,,,,,,,,,,,,,,,,,,,Change (Canis familiaris [42]): -29%; Change (Canis familiaris [20]): -13%; Change (Canis familiaris [43]): -35%
